# Results as given in ChEMBL document CHEMBL1155597, “Activity of extracts and isolated naphthoquinones from Kigelia pinnata against Plasmodium falciparum” (J Nat Prod, 2000).
# Key:
# Plasmodium falciparum [1] = assay: Antimalarial activity after 48 hrs against chloroquine-resistant Plasmodium falciparum K1 by LDH reporter assay; assay type: functional, organism-based; details: K1, 48 h
# In short: (§1)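 Asexual cultures kept in 5% A+ human red cells in RPMI 1640 with HEPES, glucose, NaHCO3, hypoxanthine, gentamycin and 10% A+ human serum under 1% O2/3% CO2/96% N2 at 37 °C. Ring-stage blood (1% parasitemia, 2% hematocrit) exposed 48 h to compounds at 50 µg/mL to 1.63 ng/mL final (2-fold). Modified LDH read-out: Malstat, then NBT/phenazine ethosulfate, absorbance at 650 nm. Tested twice in triplicate; IC50 ± SD.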
# [2] = Selectivity ratio of ED50 for KB cells to IC50 for Plasmodium falciparum K1; assay type: ADME, cell-based; details: human, KB cells (cytotoxicity) versus Plasmodium falciparum K1
# In short: (§2)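 Ratio of KB ED50 to P. falciparum IC50. KB ED50 comes from the 48 h MTT assay. Parasite IC50 comes from a 48 h modified lactate dehydrogenase assay on ring-stage cultures (1% parasitemia, 2% hematocrit, A+ human RBC), 37 °C, 1% O2/3% CO2/96% N2. Compounds tested at 50 μg/mL to 1.63 ng/mL in 2-fold dilutions, twice in triplicate, with NBT/PES read at 650 nm.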
# KB = assay: Cytotoxicity against human KB cells after 48 hrs by MTT assay; assay type: functional; details: read-out: ED50 (the source's name)
# In short: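 KB human oral epidermal carcinoma cells in DMEM glutamax-1 + 10% HIFCS, 37 °C, 5% CO2. Log-phase cells seeded at 25 000/well and left 24 h to attach. Compounds added from DMSO (≤0.5% final), 200 to 0.064 μg/mL in 5-fold series, triplicate. After 48 h, MTT added for 4 h, formazan dissolved in DMSO, A540 blank-subtracted. Growth expressed as % of untreated control.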
# Plasmodium falciparum [3] = assay: Antimalarial activity after 48 hrs against chloroquine-sensitive Plasmodium falciparum T9-96 by LDH reporter assay; assay type: functional, organism-based; details: T9-96, 48 h; in short: as §1
# [4] = Selectivity ratio of ED50 for KB cells to IC50 for Plasmodium falciparum T9-96; assay type: ADME, cell-based; details: human, KB cells (cytotoxicity) versus Plasmodium falciparum T9-96; in short: as §2
Compound,IC50 (Plasmodium falciparum [1]) [µM],selectivity ratio [2],EC50 (KB) [µM],IC50 (Plasmodium falciparum [3]) [µM],selectivity ratio [4]
CC1=C2C=C3C(=O)c4cc(O)ccc4C(=O)C3(O)C(C)=C2CC1 (stereo unspecified) [ISOKIGELINOL],15.2,12.7,167,11.9,14
C[C@]12CC[C@@H]3[C@H]1C=C1C(=O)c4cc(O)ccc4C(=O)[C@@]1(O2)[C@]3(C)C=O [ISOPINNATAL],0.763,19.4,14.8,1.55,9.54
CC(O)c1cc2c(o1)C(=O)c1ccccc1C2=O (stereo unspecified),0.627,6.18,3.9,0.718,5.4
CCN(CC)CCCC(C)Nc1ccnc2cc(Cl)ccc12 (stereo unspecified) [CHLOROQUINE PHOSPHATE],,,43.9,,
CC1=C2C=C3C(=O)c4ccc(O)cc4C(=O)C3(O)C(C)=C2CC1 (stereo unspecified) [KIGELINOL],16.7,8.88,148,15.2,9.74
